Assay results: ChEMBL document CHEMBL4049449, “Discovery of a Novel Class of Survival Motor Neuron 2 Splicing Modifiers for the Treatment of Spinal Muscular Atrophy” (J Med Chem, 2017)
Activity calls are given as the source filed them. The rule behind the calls is not given here.

What was measured:
[1] = species on record: Homo sapiens; experiment: Modulation of patient derived full length SMN2 pre mRNA splicing assessed as restoration of functional SMN2 to protein level
[2] = species on record: Homo sapiens; experiment: Modulation of patient derived full length SMN2 pre mRNA splicing assessed as inclusion of exon 7
[3] = test system: Salmonella typhimurium; experiment: Genotoxicity in Salmonella typhimurium TA97 in presence of rat liver S9 fraction by Ames test; format: toxicity; settings: salmonella enterica subsp. enterica serovar typhimurium
In short: (§1)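 Ames plate incorporation: strains grown overnight at 37 °C in nutrient broth (TA102 with 0.3 μg/mL tetracycline). Compound at 20–2000 μg/plate in top agar with histidine/biotin, plus rat liver S9 mix (NADP, glucose 6-phosphate, KCl, MgCl2, pH 7.4 phosphate). Vogel–Bonner plates incubated 37 °C, 2 days; colonies counted by image analysis. Positive: dose-dependent ≥2-fold (TA1535, TA98) or ≥1.5-fold (TA97, TA100, TA102) rise over background.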

[4] = test system: Salmonella typhimurium; experiment: Genotoxicity in Salmonella typhimurium TA1535 in presence of rat liver S9 fraction by Ames test; format: toxicity; settings: salmonella enterica subsp. enterica serovar typhimurium; in short: as §1
[5] = test system: Salmonella typhimurium; experiment: Genotoxicity in Salmonella typhimurium TA100 in presence of rat liver S9 fraction by Ames test; format: toxicity; settings: salmonella enterica subsp. enterica serovar typhimurium; in short: as §1
[6] = test system: Salmonella typhimurium; experiment: Genotoxicity in Salmonella typhimurium TA98 in presence of rat liver S9 fraction by Ames test; format: toxicity; settings: salmonella enterica subsp. enterica serovar typhimurium; in short: as §1
[7] = test system: Salmonella typhimurium; experiment: Genotoxicity in Salmonella typhimurium TA102 in presence of rat liver S9 fraction by Ames test; format: toxicity; settings: salmonella enterica subsp. enterica serovar typhimurium; in short: as §1
[8] = test system: Mus musculus; experiment: Induction of SMN protein levels in neonatal delta7 FVB mouse brain at 0.3 mg/kg, ip qd administered from postnatal day 3 to day 9 measured 1 hr post last dose by HTRF assay relative to control; format: functional
[9] = test system: Mus musculus; experiment: Induction of SMN protein levels in C/C-Allele SMA FVB mouse brain at 10 mg/kg, po qd for 10 days measured 1 hr post last dose by HTRF assay relative to control; format: functional
In short: (§2)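 Adult C/C-allele SMA mice dosed orally once daily for 10 days at 1, 3 or 10 mg/kg. SMN protein in brain and quadriceps was expressed as % increase over vehicle-treated animals.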

[10] = Total AUC in neonatal wild type FVB mouse plasma at 3 mg/kg, ip qd for 10 days by LC-MS/MS analysis; format: ADME, organism-based; design: dose 3 mg/kg, route intraperitoneal, time AUCmax
In short: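 Plasma AUC determined in a satellite group of neonatal (P10) wild-type mice dosed ip. Free AUC was calculated using the free fraction measured in serum from adult mice.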

[11] = test system: Mus musculus; experiment: Induction of SMN protein levels in C/C-Allele SMA FVB mouse brain at 1 mg/kg, po qd for 10 days measured 1 hr post last dose by HTRF assay relative to control; format: functional; in short: as §2
[12] = Total AUC in wild type FVB mouse plasma at 10 mg/kg, po qd for 10 days by LC-MS/MS analysis; format: ADME, organism-based; design: dose 10 mg/kg, route oral, time AUCmax
[13] = test system: Mus musculus; experiment: Induction of SMN protein levels in C/C-Allele SMA FVB mouse brain at 3 mg/kg, po qd for 10 days measured 1 hr post last dose by HTRF assay relative to control; format: functional; in short: as §2
[14] = test system: Mus musculus; experiment: Induction of SMN protein levels in neonatal delta7 FVB mouse brain at 3 mg/kg, ip qd administered from postnatal day 3 to day 9 measured 1 hr post last dose by HTRF assay relative to control; format: functional
[15] = test system: Mus musculus; experiment: Induction of SMN protein levels in neonatal delta7 FVB mouse brain at 1 mg/kg, ip qd administered from postnatal day 3 to day 9 measured 1 hr post last dose by HTRF assay relative to control; format: functional

Row | Compound | EC1.5 [1] | EC1.5 [2] | also measured
1 | Cc1cn2cc(-c3ccc(NC(=O)N4CCN(C)CC4)cc3)nc2c(C)n1 | inactive | inactive | 
2 | Cc1nc2c(F)cc(NC(=O)c3ccc(N4CCNCC4)cc3F)cc2o1 | 116 nM | 39 nM | Activity [3]: Non-Toxic; Activity [4]: Non-Toxic; Activity [5]: Non-Toxic; Activity [6]: Non-Toxic; Activity [7]: Non-Toxic
3 | Cc1cn2cc(C#Cc3ccc(N4CCN(C)CC4)cc3)nc2c(C)n1 | inactive | inactive | 
4 | Cc1cn2cc(NC(=O)c3ccc(C4CCNCC4)cc3)nc2c(C)n1 | 3800 nM | 820 nM | 
5 | Cc1cn2cc(NC(=O)c3ccc(C4CCN(C)C4)cc3F)nc2c(C)n1 (stereo not given) | 176 nM | 91 nM | 
6 | Cc1cn2cc(C(=O)Nc3ccc(C4CCN(C)CC4)cc3)nc2c(C)n1 | inactive | inactive | 
7 | Cc1cn2cc(NC(=O)c3ccc(N4CCN(N5CCCC5)CC4)cc3F)nc2c(C)n1 | 200 nM | 100 nM | 
8 | Cc1cn2cc(NC(=O)c3ccc(N4CCC(N5CCCC5)C4)cc3F)nc2c(C)n1 (stereo not given) | 86 nM | 29 nM | 
9 | Cc1cn2cc(-c3ccc4c(c3)CCN(C3CCNCC3)C4=O)nc2c(C)n1 | inactive | 530 nM | 
10 | Cc1cn2cc(NC(=O)c3ccc(N4CCN(C)CC4)cn3)nc2c(C)n1 | 1520 nM |  | 
11 | Cc1cn2cc(-c3ccc(NC(=O)C4CCN(C)CC4)cc3)nc2c(C)n1 | inactive | inactive | 
12 | Cc1cn2cc(NC(=O)c3ccc(N4CCNCC4)cc3F)cc(F)c2n1 | 27 nM | 11 nM | Activity [3]: Toxic; Activity [4]: Toxic; Activity [5]: Toxic; Activity [6]: Toxic; Activity [7]: Toxic
13 | Cc1cn2cc(COc3ccc(N4CCNCC4)cc3)nc2c(C)n1 | inactive | inactive | 
14 | Cc1cn2cc(N(C)C(=O)c3ccc(N4CCN(C)CC4)cc3)nc2c(C)n1 | inactive | inactive | 
15 | Cc1cn2cc(C(=O)Nc3ccc(N4CCN(C)CC4)cc3)nc2c(C)n1 | inactive | inactive | 
16 | Cc1cn2cc(CCc3ccc(N4CCNCC4)cc3)nc2c(C)n1 | inactive | inactive | 
17 | CCN1CCN(c2ccc3cc(-c4cn5cc(C)nc(C)c5n4)c(=O)oc3c2)C[C@@H]1C |  |  | Activity [3]: Toxic; Activity [4]: Toxic; Activity [5]: Toxic; Activity [6]: Toxic; Activity [7]: Toxic
18 | Cc1cn2cc(-c3ccc(C(=O)NC4CCN(C)CC4)cc3)nc2c(C)n1 | inactive | inactive | 
19 | Cc1cn2cc(-c3cc4ccc(N5CCN(C)CC5)cc4c(=O)o3)nc2c(C)n1 |  | 25 nM | Activity [3]: Toxic; Activity [4]: Toxic; Activity [5]: Toxic; Activity [6]: Toxic; Activity [7]: Toxic
20 | Cc1cn2cc(-c3ccc4c(c3)OC(=O)N(C3CCNCC3)C4)nc2c(C)n1 | inactive | 4700 nM | 
21 | Cc1cn2cc(NC(=O)c3ccc(N4CCNCC4)cc3)nc2c(C)n1 | 775 nM |  | 
22 | Cc1cn2cc(/C=C/c3ccc(N4CCNCC4)cc3)nc2c(C)n1 | 8420 nM | 4410 nM | 

Now from value to compound, other results behind:

Row | EC1.5 [1] | EC1.5 [2] | Compound | also measured
23 | 555 nM | 129 nM | COc1nc(N2CCNCC2)ccc1C(=O)Nc1cn2cc(C)nc2cn1 | 
24 | 265 nM | 106 nM | Cc1cn2cc(NC(=O)c3ccc(N4CCNC(C(C)C)C4)cc3F)ncc2n1 (stereo not given) | 
25 | 152 nM | 40 nM | Cc1cn2cc(NC(=O)c3ccc(N4CCNC(C)C4)cc3F)c(C)cc2n1 (stereo not given) | Activity [3]: Non-Toxic; Activity [4]: Non-Toxic; Activity [5]: Non-Toxic; Activity [6]: Non-Toxic; Activity [7]: Non-Toxic
26 | 206 nM | 58 nM | COc1cc(N2CCNC(C)C2)ccc1C(=O)Nc1cn2cc(C)nc2cn1 (stereo not given) | 
27 | inactive | inactive | Cc1cn2nc(NC(=O)c3ccc(N4CCNC(C)C4)cc3F)nc2c(C)n1 (stereo not given) | Activity [3]: Non-Toxic; Activity [4]: Non-Toxic; Activity [5]: Non-Toxic; Activity [6]: Non-Toxic; Activity [7]: Non-Toxic
28 | 504 nM | 31 nM | Cc1cn2cc(NC(=O)c3ccc(N4CCNC(C)(C)C4)cc3F)ncc2n1 | 
29 | 158 nM | 29 nM | CC[C@@H]1CN(c2ccc(C(=O)Nc3cn4cc(C)nc4cn3)c(F)c2)CCN1 | Activity [8]: 0%; Activity [9]: 217%; AUC at 240 h [10]: 3730 ng·h/mL; Activity [11]: 19%; AUC at 240 h [12]: 19000 ng·h/mL; Activity [13]: 45%; Activity [14]: 117%; Activity [15]: 66%
30 | 246 nM | 12 nM | CC[C@H]1CN(c2ccc(C(=O)Nc3cn4cc(C)nc4cn3)c(F)c2)CCN1 | Activity [8]: 26%; Activity [9]: 260%; AUC at 240 h [10]: 4450 ng·h/mL; Activity [11]: 22%; AUC at 240 h [12]: 27100 ng·h/mL; Activity [13]: 81%; Activity [14]: 100%; Activity [15]: 53%
31 | 2250 nM | 1040 nM | Cc1cn2cc(NC(=O)c3ccc(N4CCNCC4)cc3)ncc2n1 | 
32 | 560 nM | 232 nM | Cc1cn2cc(NC(=O)c3ccc(N4CCN(C)CC4)cc3F)nc2c(C)n1 | 
33 | 87 nM | 37 nM | Cc1cn2cc(NC(=O)c3ccc(N4CCNCC4)cc3F)ncc2n1 | Activity [3]: Non-Toxic; Activity [4]: Non-Toxic; Activity [5]: Non-Toxic; Activity [6]: Non-Toxic; Activity [7]: Non-Toxic
34 | 495 nM | 85 nM | Cc1cn2cc(NC(=O)c3cc(F)c(N4CCNC(C)C4)cc3F)ncc2n1 (stereo not given) | 
35 | 603 nM | 165 nM | Cc1cn2cc(NC(=O)c3ccc(N4CCNC(C)C4)c(F)c3F)ncc2n1 (stereo not given) | 
36 | 122 nM | 15 nM | Cc1cn2cc(NC(=O)c3ccc(N4CCN[C@H](C)C4)cc3F)ncc2n1 | 
37 | 8760 nM | 2030 nM | Cc1cn2cc(NC(=O)c3c(F)cc(N4CCNCC4)cc3Cl)ncc2n1 | 
